Experimental data as given in ChEMBL document CHEMBL3272302, “Synthesis and evaluation of alpha-hydroxythiol esters as antitumor agents and glyoxalase I inhibitors” (J Med Chem, 1977).

Assays:
[1] = system: Mus musculus; experiment: Toxicity in BDF1 mouse allografted with mouse L1210 cells at 100 mg/kg, ip administered on day 1, 5, and 9; assay type: organism-based; set-up: dose 100 mg/kg, route intraperitoneal; conditions: in vivo
How it was run: (§1)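 BDF1 mice implanted ip on day 0 with L1210 lymphoid leukemia cells. Compound given ip as a suspension in saline, saline with Tween 80, or Klucel (HPC), with injections every fourth day. Multiple dose levels 400, 200 and 100 mg/kg; three- or six-mouse groups. Toxicity scored as survivors per animals started, recorded on day 5.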

[2] = system: L1210; experiment: Antitumor activity against mouse L1210 cells allografted in BDF1 mouse assessed as increase in host survival days at 100 mg/kg, ip administered on day 1, 5, and 9 relative to control; assay type: functional; conditions: route intraperitoneal
How it was run: (§2)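 L1210 lymphoid leukemia cells were implanted ip in BDF1 mice on day 0. Compounds were given ip as suspensions in saline, saline with Tween 80, or Klucel (hydroxypropylcellulose). Injections were repeated every fourth day at the same dose. Groups had three or six mice, and controls received vehicle only. The read-out was mean survival time in days for treated and control animals.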

[3] = system: L1210; experiment: Antitumor activity against mouse L1210 cells allografted in BDF1 mouse assessed as increase in host survival time at 100 mg/kg, ip administered on day 1, 5, and 9 relative to control; assay type: functional; conditions: route intraperitoneal
How it was run: (§3)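 BDF1 mice received ip L1210 lymphoid leukemia cells on day 0. Compounds were then given ip in saline, saline/Tween 80, or Klucel vehicle, repeated every fourth day at a fixed dose from the 400, 200, 100 mg/kg series. Assays used three or six mice, with vehicle-treated controls. T/C % is treated over control mean survival time, expressed as percent.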

[4] = biological target: Lactoylglutathione lyase (Saccharomyces cerevisiae); experiment: Inhibition of yeast glyoxalase-1 using methylglyoxal and glutathione as substrate; conditions: read-out: I50
[5] = biological target: Lactoylglutathione lyase (Saccharomyces cerevisiae); experiment: Competitive inhibition of yeast glyoxalase-1 using methylglyoxal and glutathione as substrate by Lineweaver-Burk plot analysis
[6] = system: Mus musculus; experiment: Toxicity in BDF1 mouse allografted with mouse L1210 cells at 100 mg/kg, ip administered on day 2 and 6; assay type: organism-based; set-up: dose 100 mg/kg, route intraperitoneal; conditions: in vivo; how it was run: as §1
[7] = system: L1210; experiment: Antitumor activity against mouse L1210 cells allografted in BDF1 mouse assessed as increase in host survival days at 100 mg/kg, ip administered on day 2 and 6 relative to control; assay type: functional; conditions: route intraperitoneal; how it was run: as §2
[8] = system: L1210; experiment: Antitumor activity against mouse L1210 cells allografted in BDF1 mouse assessed as increase in host survival time at 100 mg/kg, ip administered on day 2 and 6 relative to control; assay type: functional; conditions: route intraperitoneal; how it was run: as §3
[9] = system: Mus musculus; experiment: Toxicity in BDF1 mouse allografted with mouse L1210 cells at 200 mg/kg, ip administered on day 2 and 6; assay type: organism-based; set-up: dose 200 mg/kg, route intraperitoneal; conditions: in vivo; how it was run: as §1
[10] = system: L1210; experiment: Antitumor activity against mouse L1210 cells allografted in BDF1 mouse assessed as increase in host survival days at 200 mg/kg, ip administered on day 2 and 6 relative to control; assay type: functional; conditions: route intraperitoneal; how it was run: as §2
[11] = system: L1210; experiment: Antitumor activity against mouse L1210 cells allografted in BDF1 mouse assessed as increase in host survival time at 200 mg/kg, ip administered on day 2 and 6 relative to control; assay type: functional; conditions: route intraperitoneal; how it was run: as §3
[12] = system: Mus musculus; experiment: Toxicity in BDF1 mouse allografted with mouse L1210 cells at 200 mg/kg, ip administered on day 1, 5, and 9; assay type: organism-based; set-up: dose 200 mg/kg, route intraperitoneal; conditions: in vivo; how it was run: as §1
[13] = system: L1210; experiment: Antitumor activity against mouse L1210 cells allografted in BDF1 mouse assessed as increase in host survival days at 200 mg/kg, ip administered on day 1, 5, and 9 relative to control; assay type: functional; conditions: route intraperitoneal; how it was run: as §2
[14] = system: L1210; experiment: Antitumor activity against mouse L1210 cells allografted in BDF1 mouse assessed as increase in host survival time at 200 mg/kg, ip administered on day 1, 5, and 9 relative to control; assay type: functional; conditions: route intraperitoneal; how it was run: as §3
[15] = system: Mus musculus; experiment: Toxicity in BDF1 mouse allografted with mouse L1210 cells at 100 mg/kg, ip administered on day 1; assay type: organism-based; set-up: dose 100 mg/kg, route intraperitoneal; conditions: in vivo; how it was run: as §1
[16] = system: L1210; experiment: Antitumor activity against mouse L1210 cells allografted in BDF1 mouse assessed as increase in host survival days at 100 mg/kg, ip administered on day 1 relative to control; assay type: functional; conditions: route intraperitoneal
[17] = system: L1210; experiment: Antitumor activity against mouse L1210 cells allografted in BDF1 mouse assessed as increase in host survival time at 100 mg/kg, ip administered on day 1 relative to control; assay type: functional; conditions: route intraperitoneal
[18] = system: Mus musculus; experiment: Toxicity in BDF1 mouse allografted with mouse L1210 cells at 400 mg/kg, ip administered on day 1; assay type: organism-based; set-up: dose 400 mg/kg, route intraperitoneal; conditions: in vivo; how it was run: as §1
[19] = system: L1210; experiment: Antitumor activity against mouse L1210 cells allografted in BDF1 mouse assessed as increase in host survival days at 400 mg/kg, ip administered on day 1 relative to control; assay type: functional; conditions: route intraperitoneal
[20] = system: L1210; experiment: Antitumor activity against mouse L1210 cells allografted in BDF1 mouse assessed as increase in host survival time at 400 mg/kg, ip administered on day 1 relative to control; assay type: functional; conditions: route intraperitoneal

## CCCCOC(=O)CSC(=O)C(O)c1ccccc1 (stereo not given)
[1]
  Activity: Toxic
[2]
  T/C: 105%
[3]
  Time: 10.2 days
[4]
  IC50: 44.5 mM
[5]
  Ki: 34.7 mM

## CCCCSC(=O)C(C)O (stereo not given)
[6]
  Activity: Toxic
[7]
  T/C: 99%
[8]
  Time: 10 days
[4]
  IC50: 16.5 mM
[5]
  Ki: 12.9 mM

## CC(O)C(=O)SCc1ccccc1 (stereo not given)
[9]
  Activity: Toxic
[10]
  T/C: 98%
[11]
  Time: 10.3 days
[4]
  IC50: 7.1 mM
[5]
  Ki: 5.5 mM

## COC(=O)CSC(=O)C(O)c1ccccc1 (stereo not given)
[12]
  Activity: Toxic
[13]
  T/C: 103%
[14]
  Time: 10.5 days
[4]
  IC50: 10.5 mM
[5]
  Ki: 8.2 mM

## CCCCSC(=O)C(O)c1ccccc1 (stereo not given)
[15]
  Activity: Toxic
[16]
  T/C: 105%
[17]
  Time: 9.8 days
[4]
  IC50: 37.8 mM
[5]
  Ki: 29.6 mM

## COC(=O)CCSC(=O)C(O)c1ccccc1 (stereo not given)
[18]
  Activity: Toxic
[19]
  T/C: 105%
[20]
  Time: 9.8 days
[4]
  IC50: 49.6 mM
[5]
  Ki: 38.6 mM

## O=C(SCc1ccccc1)C(O)c1ccccc1 (stereo not given)
[12]
  Activity: Toxic
[13]
  T/C: 100%
[14]
  Time: 10.7 days
[4]
  IC50: 8.1 mM
[5]
  Ki: 6.3 mM
